Data on 82 compounds can be found in PubChem BioAssay AID449761 (Broad Institute, 2010).

SMILES strings stand for the structures. Results filed as inconclusive are left out. Active and inactive are the calls of the source.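 How the source made its calls: active means compounds raising caspase signal with fitted AC50 no more than tenfold above the top tested dose; inconclusive means flat curve at 30 to 70% activity, or unusable fit; inactive means the rest.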 Some results are limits rather than exact numbers.

The test system of the assay is MEF WT non-primed, caspase-Glo luminescence, 3 h. As to the kind of experiment: caspase activation in non-primed cells, dose response, counter-screen for Bcl2-A1 inhibitor project, cell-based, caspase-Glo luminescence, 3 h (AID 449761). In a few lines:
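Test system – Non-primed wild-type MEF cells · Timing – 3 h compound at 37 °C, 1 h detection at room temperature · Technique – CaspaseGlo luminescence, reagent diluted 1:1 in 50 mM HEPES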
Turning to `CCOc1ccc(NCc2cccn2-c2nnc(N3CCC(C(=O)NCCCN4CC(C)CC(C)C4)CC3)s2)cc1` (configuration not stated), the AC50 is > 35 µM (inactive).

With `CC1=NNC(=O)/C1=C\c1cn(-c2ccccc2)nc1-c1cccs1`, the AC50 was 14.3 µM.

Regarding `COc1cc(NC(=O)c2ccc(C)cc2C)ccc1NC(=O)c1cc2ccccc2o1`, the AC50 was 30.4 µM.

Consider `CCOC(=O)C1=C(c2ccccc2)O/C(=C(/C#N)C(F)(F)F)S1`, for which the AC50 was > 35 µM (inactive).

Turning to `COc1ccc(-c2c(C#N)c(N)nc(Sc3ccc(Cl)cc3)c2C#N)cc1`, the AC50 is > 35 µM (inactive).

With `CC(C)N=c1scc(-c2ccco2)n1/N=C/c1ccc(O)c(O)c1`, the AC50 is > 35 µM (inactive).

With `CC(C)c1cccc(-c2ccc3c(c2)S(=O)(=O)c2cccc(C(=O)NC4CCCC4)c2C3=O)c1`, the AC50 is > 35 µM (inactive).

In the case of `COc1ccc(C(=O)/C=C/C(=O)N(CC(=O)NC2CCCCC2)Cc2cccs2)c(O)c1`, the AC50 was 23.7 µM.

Take `CC[C@H]1CN2CCc3cc(OC)c(OC)cc3[C@@H]2C[C@@H]1C[C@H]1NCCc2cc(OC)c(OC)cc21`: the AC50 was > 35 µM (inactive).

Take `O=C(Nc1ccc2oc(-c3ccccc3Cl)nc2c1)c1cncc(Br)c1`: the AC50 is 30.7 µM.

For `COC(=O)c1ccc2c(c1)C(C)(C)C(/C=C/c1ccccc1O)=[N+]2C`, the concentration at half-maximal activity (AC50) was 8.57 µM.

Take `COc1cc(-c2cc(-c3ccccc3)nc(SCC(=O)Nc3nccs3)c2C#N)cc(OC)c1OC`: the AC50 was > 35 µM (inactive).

In the case of `CC1CC(C)CN(C(=O)c2ccc(-c3ccc([N+](=O)[O-])cc3)o2)C1` (configuration not stated), the AC50 is > 35 µM (inactive).

In the case of `CCC(Sc1nc2cc3c(cc2c(=O)n1Cc1ccco1)OCO3)C(=O)Nc1cccc(OC)c1` (configuration not stated), the AC50 is > 35 µM (inactive).

`O=C(/C=C/c1ccc(F)cc1)NC(=S)Nc1ccccc1C(=O)NC1CCCCC1`: the AC50 is > 35 µM (inactive).

Consider `COc1ccc(NC(=O)CSc2nc3ccc(Nc4nc(N5CCOCC5)nc(N5CCOCC5)n4)cc3s2)cc1`, for which the AC50 was > 35 µM (inactive).

With `COc1ccccc1CCNC(C)CCc1ccc(O)cc1` (configuration not stated), the AC50 was > 35 µM (inactive).

In the case of `COc1ccc(C=C2C=C(C(C)(C)C)C(=O)C(C(C)(C)C)=C2)cc1OC`, the AC50 was 2.98 µM.

Consider `COc1ccc(-c2ccc3c(c2)S(=O)(=O)c2cccc(C(=O)NCc4cccc(OC(F)(F)F)c4)c2C3=O)cc1OC`, for which the AC50 is 8.54 µM.

Turning to `COc1ccc2[nH]c3c(=O)n(/N=C/[C@H]4C(C)C=C(C)CC4C)c(=O)[nH]c3c2c1` (some centres not stated), the AC50 was 10.1 µM.

Regarding `CC(=O)Nc1ccc(NC(=O)C(C)OC(=O)/C=C/c2cn(-c3ccccc3)nc2-c2cccnc2)cc1` (configuration not stated), the AC50 is 25 µM.

For `Nc1nc(F)nc2c1ncn2[C@@H]1O[C@H](CO)[C@@H](O)[C@H]1O`, the AC50 was > 35 µM (inactive).

As to `CCOC(=O)C(C(=O)OCC)c1cc(Br)c2noc3c2c1C(=O)c1ccccc1-3`, the AC50 was 8.67 µM.

As for `O=[N+]([O-])/C=C/c1cn(Cc2ccc(Cl)cc2)c2ccccc12`, the AC50 was 18.4 µM.

As to `COc1ccc(C[C@H]2NC[C@H](O)[C@H]2OC(C)=O)cc1`, the AC50 was > 35 µM (inactive).

Turning to `O=C(NC1CCCCC1)C(c1ccc(F)cc1)N(CCc1ccccc1)C(=O)CN1C(=O)c2ccccc2S1(=O)=O` (configuration not stated), the AC50 is 19.6 µM.

`Cc1cc(C)cc(Cn2ncc(Cl)c(Cl)c2=O)c1`: the AC50 was > 35 µM (inactive).

Consider `Cc1ccc(S(=O)(=O)c2nnn3c2nc(Nc2cccc(C)c2)c2ccccc23)cc1`, for which the AC50 was > 35 µM (inactive).

For the compound `COc1ccccc1C(=O)Nc1ccnn1C1CCN(Cc2cn(C)c3ccccc23)CC1`, the AC50 is > 35 µM (inactive).

Turning to `Cc1ccc(C=C2C(Cl)=C(Cl)C(Cl)=C2Cl)cc1`, the AC50 was 5.72 µM.

Regarding `CC(C)CC(NC(=O)c1ccc(Cl)cc1)C(=O)OCC(=O)c1ccc2c(c1)NC(=O)CO2` (configuration not stated), the AC50 is 4.28 µM.

As for `COc1cc2ncnc(NCc3ccc(F)cc3)c2cc1OC`, the AC50 is > 35 µM (inactive).

As to `CCc1ccc(Nc2n[n+](-c3ccccc3)c(/C=C/c3ccccc3)s2)cc1`, the AC50 was 9.79 µM.

In the case of `N#CC(C#N)=C1C=CC=CN1/C(=C\c1ccccc1Cl)C(=O)c1ccccc1`, the AC50 is 5.01 µM.

As for `CCOc1cc(/C=N/Nc2cc(C)nc(-n3nc(C)cc3C)n2)ccc1O`, the AC50 is > 35 µM (inactive).

On to `Cc1ccc(-c2nc(NC(=O)c3nn(C)cc3[N+](=O)[O-])sc2C)cc1C`, for which the AC50 was 5.21 µM.

For `O=C(CCl)N=c1sccn1Cc1ccccc1Cl`, the AC50 was > 35 µM (inactive).

Consider `Cc1ccc(C2(c3ccc(C)cc3)CC2C(=O)Nc2ccc([N+](=O)[O-])cc2O)cc1` (configuration not stated), for which the AC50 is > 35 µM (inactive).

For the compound `CCOC(=O)/C=c1\s/c(=C\c2ccc(C(=O)OC)cc2)c(=O)n1CC(=O)Nc1ccccc1`, the AC50 is > 35 µM (inactive).

Consider `CCn1c(Cl)c(C=O)s/c1=N\S(=O)(=O)c1ccccc1`, for which the AC50 was > 35 µM (inactive).

As to `Cc1cc(=O)[nH]c(SCC(=O)Nc2ccc(Br)cc2)c1C#N`, the AC50 is > 35 µM (inactive).

For `CCOC(=O)N1C(=O)[C@@](c2ccc(Cl)cc2)(C(C)C)N1C(=O)OCC`, the AC50 is > 35 µM (inactive).

Consider `CC1=CC(=O)C(C(C)C)=C/C1=N/OS(=O)(=O)c1ccccc1`, for which the AC50 was 22 µM.

With `CC1(C)C[C@H](O)[C@]2(CO)[C@H](O)C[C@]3(C)C(=CCC4[C@@]5(C)CC[C@H](O)C(C)(C)C5CC[C@]43C)[C@@H]2C1` (some centres not stated), the AC50 was > 35 µM (inactive).

Consider `CCOC(=O)c1c(C)oc2c1c(CN1CCN(C(=O)OCC)CC1)c(O)c1ccccc12`, for which the AC50 is 20.8 µM.

`C=C1CCc2c([nH]c3ccc(OCC(C)C)cc23)C1=O`: the AC50 is 14.2 µM.

In the case of `N#Cc1cccnc1N1CCN(C(=O)c2cccc3c2C(=O)c2ccc(-c4ccc(Cl)c(C(F)(F)F)c4)cc2S3(=O)=O)CC1`, the AC50 is > 35 µM (inactive).

Turning to `COc1ccccc1-c1cc(C(F)(F)F)nc(S(=O)(=O)CCCC(=O)N2CCOCC2)n1`, the AC50 is 8.99 µM.

`O=S1(=O)CCOC[C@H](CC2CCCCC2)N1Cc1cccc(Cl)c1`: the AC50 is > 35 µM (inactive).

For the compound `COc1ccc(C2CC(c3c(O)cc(C)oc3=O)=NCCS2)c(OC)c1` (configuration not stated), the AC50 was > 35 µM (inactive).

In the case of `COc1ccc(-c2ccc3c(c2)S(=O)(=O)c2cccc(C(=O)NC[C@@H]4CCCO4)c2C3=O)cc1OC`, the AC50 was > 35 µM (inactive).

For the compound `COc1cc(C(=O)Nc2cc3c(cc2N2CCCCC2)n(C)c(=O)n3C)cc(OC)c1OC`, the AC50 was > 35 µM (inactive).

With `Cc1ccc(C)c(S(=O)(=O)NCC(=O)Nc2sc3c(c2C(N)=O)CCC(C)C3)c1` (configuration not stated), the AC50 is > 35 µM (inactive).

As to `COC(=O)Cc1csc(/N=C/c2c(O)n(-c3cccc(C(F)(F)F)c3)c(=O)c3ccccc23)n1`, the AC50 was 9.26 µM.

Turning to `Cc1ccc(Sc2c([N+](=O)[O-])c(=O)n(C)c3ccccc23)cc1`, the AC50 was > 35 µM (inactive).

In the case of `Cc1ccc(NC(=S)NC(NC(=O)Cc2cccc3ccccc23)C(Cl)(Cl)Cl)cc1` (configuration not stated), the AC50 was 22.9 µM.

For `COc1ccc(C2C(O)C(c3c[nH]c4ccccc34)=NN2C(=O)CCl)cc1` (configuration not stated), the AC50 is 36.1 µM.

Consider `CCOC(=O)COc1ccccc1/C=C\[N+](=O)[O-]`, for which the half-maximal activity concentration (AC50) was 12.2 µM.

Consider `O=C(NCCc1ccccc1)C(c1cccs1)N(C(=O)CCl)c1ccc(Cl)cc1` (configuration not stated), for which the AC50 was 16.4 µM.

As for `O=C1/C(=C\c2c(NCCOCCO)nc3ccccn3c2=O)SC(=S)N1Cc1ccco1`, the AC50 is > 35 µM (inactive).

As for `Cc1occc1-c1nnc(SCC(=O)NCCc2ccccc2)n1Cc1ccccc1`, the AC50 was > 35 µM (inactive).

With `CN(C)CCCN(C(=O)c1cc2cc([N+](=O)[O-])ccc2s1)c1nc2cc3c(cc2s1)OCCO3`, the AC50 was > 35 µM (inactive).

Turning to `Cc1cc(C)cc(NC(=O)/C(C#N)=C/c2cn(CC(=O)NCc3ccco3)c3ccccc23)c1`, the AC50 is 8.84 µM.

As for `CCCc1ccc(OCc2ccc(C(=O)N/N=C/c3cccc([N+](=O)[O-])c3)o2)c(OC)c1`, the AC50 was 6.35 µM.

On to `Cc1ccc(S(=O)(=O)N(C)Cc2ccc(C(=O)N/N=C/c3ccc(OC(F)F)cc3)cc2)cc1`, for which the AC50 was > 35 µM (inactive).

As to `Cc1nn(Cc2c(Cl)cccc2Cl)c(C)c1NC(=O)c1cn(-c2ccccc2)nc1-c1ccccc1`, the half-maximal activity concentration (AC50) was 16.6 µM.

As for `Cc1ccc(N(Cc2cc(=O)[nH]c3ccccc23)C(=O)CCl)cc1`, the AC50 was > 35 µM (inactive).

With `CCSc1nnc(NC(=O)c2nc(S(=O)(=O)Cc3ccc(F)cc3)ncc2Cl)s1`, the AC50 is > 35 µM (inactive).

Consider `Cc1cccc(C)c1NC(=O)C(Cl)C(=O)c1ccccc1` (configuration not stated), for which the AC50 is > 35 µM (inactive).

For the compound `CCOc1ccc(NC(=S)NC(=O)/C=C/c2ccc(C)cc2)c([N+](=O)[O-])c1`, the AC50 is 21.7 µM.

On to `COc1ccc(-c2cc3ccccc3oc2=O)cc1NC(=S)NC(=O)c1ccc2c(c1)OCCO2`, for which the AC50 is 5.96 µM.

`CC(C)(C)c1ccc2c(c1)OC(C(=O)N/N=C\c1ccc[nH]1)CO2` (configuration not stated): the AC50 is > 35 µM (inactive).

As for `Cc1cc(C)n(-c2nc(Nc3ccccc3C)nc(-n3nc(C)cc3C)n2)n1`, the AC50 is 32.1 µM.

As for `COc1ccc(-c2ccc3c(c2)S(=O)(=O)c2cccc(C(=O)NCCOc4ccccc4)c2C3=O)cc1OC`, the AC50 was > 35 µM (inactive).

For the compound `CN(C)C/C=C(\c1ccc(Br)cc1)c1cccnc1`, the AC50 was > 35 µM (inactive).

`CC1=NNC(=O)/C1=C\c1cn(-c2ccccc2)nc1-c1ccccc1`: the AC50 is 11.3 µM.

As for `O=c1c(Cl)c(Cl)cnn1Cc1ccccc1Cl`, the AC50 was > 35 µM (inactive).

Take `CCOCCCNC(=O)c1ccc2c(c1)N=C(CC)c1cc(Br)ccc1S2`: the AC50 is > 35 µM (inactive).

Regarding `Cc1cc(C(=O)CCl)c(C)n1CCc1ccc(Cl)cc1`, the AC50 was > 35 µM (inactive).

On to `N#C/C(=C\c1ccc(OCc2ccccc2)cc1)C(=O)Nc1nc2c(s1)CCN(Cc1ccccc1)C2`, for which the AC50 is > 35 µM (inactive).

As for `Cc1ccc2c(c1)c(C1=c3ccccc3=NC1=O)c(O)n2C`, the AC50 is > 35 µM (inactive).

Consider `Cc1nn(-c2ccccc2)c(Cl)c1CN(C(=O)CCl)c1ccc(Cl)cc1`, for which the AC50 is 24.6 µM.
